Active and inactive are the calls of the source. The calls are words filed in the database; no cut-off is given here.
Columns and labels:
[1] = Cytotoxicity against mouse 3T3-L1 cells assessed as cell viability at 3 uM incubated for 48 hrs by CCK-8 assay relative to control; type: toxicity, cell-based; settings: read-out: Activity
Outline: (§1)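 3T3-L1 preadipocytes seeded at 1 × 10^3 cells/well and left 12 h, then exposed to alkaloids for 48 h. Viability by CCK-8, absorbance at 450 nm, relative to control. Lovastatin 5 μM included. Mean ± SD, n = 3.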

[2] = Cytotoxicity against mouse 3T3-L1 cells assessed as cell viability at 1 uM incubated for 48 hrs by CCK-8 assay relative to control; type: toxicity, cell-based; settings: read-out: Activity; outline: as §1
[3] = Cytotoxicity against mouse 3T3-L1 cells assessed as cell viability at 7.5 uM incubated for 48 hrs by CCK-8 assay relative to control; type: toxicity, cell-based; settings: read-out: Activity; outline: as §1
[4] = Cytotoxicity against mouse 3T3-L1 cells transfected with Lenti-PPARgamma-Luc reporter assessed as cell viability at 5 uM incubated for 48 hrs by CCK-8 assay relative to control; type: toxicity, cell-based; settings: read-out: Activity
Outline: (§2)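 3T3-L1-Lenti-PPARγ-Luc reporter cells (lentivirus-transduced) exposed to alkaloids at a range of concentrations. Viability by CCK-8, absorbance at 450 nm, relative to control, used to set maximum noncytotoxic concentrations. Triplicate.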

[5] = Cytotoxicity against mouse 3T3-L1 cells transfected with Lenti-PPARgamma-Luc reporter assessed as cell viability at 2 uM incubated for 48 hrs by CCK-8 assay relative to control; type: toxicity, cell-based; settings: read-out: Activity; outline: as §2
[6] = Cytotoxicity against mouse 3T3-L1 cells transfected with Lenti-PPARgamma-Luc reporter assessed as cell viability at 0.1 uM incubated for 48 hrs by CCK-8 assay relative to control; type: toxicity, cell-based; settings: read-out: Activity; outline: as §2
[7] = Cytotoxicity against mouse 3T3-L1 cells transfected with Lenti-PPARgamma-Luc reporter assessed as cell viability at 10 uM incubated for 48 hrs by CCK-8 assay relative to control; type: toxicity, cell-based; settings: read-out: Activity; outline: as §2
[8] = Cytotoxicity against mouse 3T3-L1 cells transfected with Lenti-PPARgamma-Luc reporter assessed as cell viability at 3 uM incubated for 48 hrs by CCK-8 assay relative to control; type: toxicity, cell-based; settings: read-out: Activity; outline: as §2
[9] = Cytotoxicity against mouse 3T3-L1 cells transfected with Lenti-PPARgamma-Luc reporter assessed as cell viability at 4 uM incubated for 48 hrs by CCK-8 assay relative to control; type: toxicity, cell-based; settings: read-out: Activity; outline: as §2
[10] = system: 3T3-L1; assay: Inhibition of adipogenesis in mouse 3T3-L1 cells assessed as downregulation of PPARgamma relative protein level […] by Western blot analysis; type: functional, cell-based
Outline: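 Differentiated 3T3-L1 adipocytes treated with alkaloids at several doses. Lysed in RIPA with PMSF on ice for 30 min. Proteins transferred to PVDF and blocked with 5% skim milk for 2 h at 25 °C. Primary antibody 2 h, HRP secondary 1 h. PPARγ protein level expressed relative to control. n = 3.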

[11] = Cytotoxicity against mouse 3T3-L1 cells transfected with Lenti-PPARgamma-Luc reporter assessed as cell viability at 1 uM incubated for 48 hrs by CCK-8 assay relative to control; type: toxicity, cell-based; settings: read-out: Activity; outline: as §2
[12] = Cytotoxicity against mouse 3T3-L1 cells assessed as cell viability at 5 uM incubated for 48 hrs by CCK-8 assay relative to control; type: toxicity, cell-based; settings: read-out: Activity; outline: as §1
[13] = Cytotoxicity against mouse 3T3-L1 cells assessed as cell viability at 10 uM incubated for 48 hrs by CCK-8 assay relative to control; type: toxicity, cell-based; settings: read-out: Activity; outline: as §1
[14] = system: 3T3-L1; assay: Anti-adipogenic activity in mouse 3T3-L1 cells transfected with Lenti-PPARgamma-Luc reporter assessed as inhibition of PPARgamma expression by luminescence based microplate reader analysis; type: functional, cell-based
[15] = Cytotoxicity against mouse 3T3-L1 cells transfected with Lenti-PPARgamma-Luc reporter assessed as cell viability at 7.5 uM incubated for 48 hrs by CCK-8 assay relative to control; type: toxicity, cell-based; settings: read-out: Activity; outline: as §2
[16] = system: 3T3-L1; assay: Anti-adipogenic activity in mouse 3T3-L1 preadipocytes assessed as inhibition of lipid accumulation incubated for 6 days by Nile Red staining based fluorescence microscopic analysis; type: functional, cell-based; settings: time 6.0 day
[17] = Cytotoxicity against mouse 3T3-L1 cells transfected with Lenti-PPARgamma-Luc reporter assessed as cell viability at 15 uM incubated for 48 hrs by CCK-8 assay relative to control; type: toxicity, cell-based; settings: read-out: Activity; outline: as §2
[18] = Cytotoxicity against mouse 3T3-L1 cells assessed as cell viability at 20 uM incubated for 48 hrs by CCK-8 assay relative to control; type: toxicity, cell-based; settings: read-out: Activity; outline: as §1
[19] = Cytotoxicity against mouse 3T3-L1 cells assessed as cell viability at 15 uM incubated for 48 hrs by CCK-8 assay relative to control; type: toxicity, cell-based; settings: read-out: Activity; outline: as §1
[20] = Cytotoxicity against mouse 3T3-L1 cells assessed as cell viability at 25 uM incubated for 48 hrs by CCK-8 assay relative to control; type: toxicity, cell-based; settings: read-out: Activity; outline: as §1
[21] = Cytotoxicity against mouse 3T3-L1 cells transfected with Lenti-PPARgamma-Luc reporter assessed as cell viability at 2.5 uM incubated for 48 hrs by CCK-8 assay relative to control; type: toxicity, cell-based; settings: read-out: Activity; outline: as §2
[22] = Cytotoxicity against mouse 3T3-L1 cells transfected with Lenti-PPARgamma-Luc reporter assessed as cell viability at 20 uM incubated for 48 hrs by CCK-8 assay relative to control; type: toxicity, cell-based; settings: read-out: Activity; outline: as §2
[23] = Cytotoxicity against mouse 3T3-L1 cells assessed as cell viability at 2.5 uM incubated for 48 hrs by CCK-8 assay relative to control; type: toxicity, cell-based; settings: read-out: Activity; outline: as §1

Compound	viability at 48 h, 5 µM [4]	viability at 48 h, 0.1 µM [6]	viability at 48 h, 10 µM [7]	inhibition [10]	viability at 48 h, 1 µM [11]	viability at 48 h, 5 µM [12]	viability at 48 h, 10 µM [13]	Activity [14]	IC50 [14]	viability at 48 h, 7.5 µM [15]	Activity [16]	viability at 48 h, 15 µM [17]	viability at 48 h, 20 µM [18]	viability at 48 h, 15 µM [19]	viability at 48 h, 25 µM [20]	viability at 48 h, 2.5 µM [21]	viability at 48 h, 20 µM [22]	viability at 48 h, 2.5 µM [23]	further results
C=C(c1ccc(O)c(Oc2cc3c(cc2OC)CCN(C)[C@@H]3Cc2ccc(OC)cc2)c1)[C@H]1c2cc(OC)c(OC)cc2CCN1C	> 80%	> 80%	< 80%	Active	> 80%	> 80%	< 80%	Dose-Dependent Effect	4.6 µM	< 80%	Dose-Dependent Effect								viability at 48 h, 3 µM [1]: > 80%; viability at 48 h, 1 µM [2]: > 80%; viability at 48 h, 7.5 µM [3]: < 80%; viability at 48 h, 2 µM [5]: > 80%; viability at 48 h, 3 µM [8]: > 80%; viability at 48 h, 4 µM [9]: > 80%
C=C(c1ccc(OC)cc1)[C@@H]1c2cc(Oc3cc(C[C@H]4c5cc(OC)c(OC)cc5CCN4C)ccc3O)c(OC)cc2CCN1C	> 80%	> 80%	> 80%	Active	> 80%	> 80%	> 80%	Dose-Dependent Effect		> 80%	Dose-Dependent Effect	> 80%	< 80%	> 80%	< 80%	> 80%	< 80%		
C=C(c1ccc(O)c(Oc2cc3c(cc2OC)CCN(C)[C@@H]3Cc2ccc(OC)cc2)c1)[C@@H]1c2cc(OC)c(OC)cc2CCN1C	> 80%	> 80%	> 80%	Active	> 80%	> 80%	> 80%	Dose-Dependent Effect	10.7 µM	> 80%	Dose-Dependent Effect	> 80%	< 80%	> 80%	< 80%	> 80%	< 80%		
CC[C@H](C)C(=O)O[C@H]1C[C@@H](C)C=C2C=C[C@H](C)[C@H](CC[C@@H]3C[C@@H](O)CC(=O)O3)[C@H]21 [LOVASTATIN]						> 80%													
C=C(c1ccc(O)c(Oc2cc3c(cc2OC)CCN(C)[C@@H]3Cc2ccc(OC)cc2)c1)[C@@H]1c2cc(O)c(OC)cc2CCN1C	> 80%	> 80%	> 80%	Active	> 80%	> 80%	> 80%	Dose-Dependent Effect	8.8 µM	> 80%	Dose-Dependent Effect	< 80%	< 80%	< 80%		> 80%	< 80%	> 80%	
COc1ccc(C[C@@H]2c3cc(Oc4cc(C[C@@H]5c6cc(O)c(OC)cc6CCN5C)ccc4O)c(OC)cc3CCN2C)cc1 [ISOLIENSININE]	> 80%	> 80%	> 80%	Active	> 80%	> 80%	> 80%	Dose-Dependent Effect		> 80%	Dose-Dependent Effect	< 80%	< 80%	< 80%		> 80%	< 80%	> 80%	
COc1ccc(C[C@@H]2c3cc(Oc4cc(/C=C5\CN(C)CCc6cc(OC)c(OC)cc65)ccc4O)c(OC)cc3CCN2C)cc1	> 80%	> 80%	> 80%	Active	> 80%	> 80%	> 80%	Dose-Dependent Effect		> 80%	Dose-Dependent Effect	> 80%	< 80%	> 80%	< 80%	> 80%	< 80%		
COc1ccc(C[C@@H]2c3cc(Oc4cc(C[C@@H]5c6cc(OC)c(OC)cc6CCN5C)ccc4O)c(OC)cc3CCN2C)cc1 [NEFERINE]	> 80%	> 80%	> 80%	Active	> 80%	> 80%	> 80%	Dose-Dependent Effect	6.1 µM	> 80%	Dose-Dependent Effect	< 80%	< 80%	< 80%		> 80%	< 80%	> 80%	

Source: ChEMBL document CHEMBL5385940 (J Nat Prod, 2024)
